Measurements collected from several papers.
Protocols differ between the studies behind these lines.
Target: Serine/threonine-protein kinase Nek2 (NEK2, Homo sapiens, UniProt P51955)

| Structure (SMILES) | read-out | mode | method | concentration | quantity | value |
| --- | --- | --- | --- | --- | --- | --- |
| CCCS(=O)(=O)Nc1ccc(F)c(C(=O)c2c[nH]c3ncc(-c4ccc(Cl)cc4)cc23)c1F | enzyme activity | inhibitor | – | 1 µM | inhibition | < 20% |
| N#CC1(c2ccccn2)CCN(Cc2cc(C(=O)N3CCCC3)c(=O)n3ccccc23)CC1 | cell-free assay | – | competition with immobilised ligand | 1 µM | remaining binding | 95% |
| CC(C)(O)[C@H]1CC[C@H](Nc2ccc3ncc(-c4cccc(C(F)(F)F)c4)n3n2)CC1 | enzyme activity | inhibitor | – | 1 µM | remaining activity | 100% |
| CC(C)(C)C(=O)c1sc(NC2CCCCC2)nc1N | enzyme activity | inhibitor | – | 10 µM | remaining activity | 93% |
| Cc1c(NC(=O)c2cc(C(N)=O)nc3cc(F)ccc23)c(C(F)(F)F)nn1Cc1ccc(C#N)cc1 | cell-free assay | – | competition with immobilised ligand | 1 µM | remaining binding | 100% |
| CCN(CC)c1ccc(C2=NNC(=O)CC2C)cc1[N+](=O)[O-] (stereo not shown) | enzyme activity | inhibitor | – | 10 µM | remaining activity | 91% |
| CN(c1ncccc1CNc1nc(Nc2ccc3c(c2)CC(=O)N3)ncc1C(F)(F)F)S(C)(=O)=O | enzyme activity | inhibitor | – | 1 µM | inhibition | 4.1% |
| CN(C)C1CCN(CC#Cc2nn(C3CCCC3)c3nc(NCc4ccccc4)ncc23)C1 (stereo not shown) | enzyme activity | inhibitor | FRET | 10 µM | inhibition | 15% |
| Cc1ccc(C(=O)NCc2ccsc2)cc1C#Cc1cn(C(C)C)c2ncnc(N)c12 | enzyme activity | inhibitor | – | 1 µM | activity vs control | 111% |
| COc1cc(Nc2cnc(C#N)c(O[C@H](C)CN(C)C)n2)ncc1-c1cnn(C)c1 | enzyme activity | inhibitor | radiometric | 10 µM | remaining activity | 64% |
| FC(F)(F)c1ccc2c(c1)nc(-c1cccnc1)n2C1CC1 | cell-free assay | – | competition with immobilised ligand | 1 µM | remaining binding | 100% |
| Cc1ccc(C(=O)Nc2ccc(CN3CCN(C)CC3)c(C(F)(F)F)c2)cc1C#Cc1cnc2cccnn12 | enzyme activity | inhibitor | – | 23.5 nM | remaining activity | 92% |
| N#CCCc1ccc2c(c1)-c1[nH]c3ccc([N+](=O)[O-])cc3c1CC(=O)N2 | cell-free assay | – | – | 0.5 µM | remaining signal | 92.7% |
| COc1cc2ncnc(Nc3ccc(Oc4ccccc4)c(C)c3C)c2cc1OC | enzyme activity | inhibitor | – | 1 µM | inhibition | 1% |
| CN(C(=O)c1ccccc1)c1cc(N(C)c2ccc3c(c2)CCc2ccc(C(=O)NCCN4CCOCC4)cc2C3=O)ccc1F | cell-free assay | – | competition with immobilised ligand | 1 µM | remaining binding | 96% |
| Cc1cc(NC(=O)c2cccc3cc(-c4cccc5[nH]nc(N)c45)ccc23)ccc1F | enzyme activity | inhibitor | – | 0.1 µM | activity vs control | 99% |
| CNC(=O)c1cc(Oc2ccc(NC(=O)Nc3ccc(Cl)c(C(F)(F)F)c3)cc2)ccn1 | enzyme activity | inhibitor | – | 10 µM | inhibition | -16% |
| O=C1NC(=O)c2cc(Nc3ccc(F)cc3)c(Nc3ccc(F)cc3)cc21 | cell-free assay | – | – | 0.5 µM | remaining signal | 96.3% |
| CC(C)CC(=O)N1CCc2nc(-c3ccc(Br)cc3)nc(N(C)Cc3ccccc3)c2C1 | cell-free assay | – | competition with immobilised ligand | 0.1 µM | remaining binding | 100% |

| Structure (SMILES) | read-out | mode | method | concentration | quantity | value |
| --- | --- | --- | --- | --- | --- | --- |
| CC(C)c1ccc(NC(=O)c2cccs2)c(-c2nc3ccccc3[nH]c2=O)c1 | enzyme activity | inhibitor | – | 1 µM | activity vs control | 93% |
| CCN1CCC2(CC1)NC(=O)c1c(c3ccc(Cl)c(Cl)c3n1C)C2C#N (racemic) | thermal stability | – | DSF | 10 µM | ΔTm | 0 °C |
| CC(=O)Nc1c(C(C)=O)c(=O)n(C)c2nc(-c3ccc(Cl)cc3Cl)c(-c3ccc(Cl)cc3)cc12 | cell-free assay | – | competition with immobilised ligand | 1 µM | remaining binding | 100% |
| FC(F)(F)Oc1cccc(-c2cnc3ccc(-c4ccncc4)nn23)c1 | enzyme activity | inhibitor | radiometric | 1 µM | activity vs control | 91% |
| Cc1c(NC(=O)c2cc(C(N)=O)nc3cc(F)ccc23)c(C(F)(F)F)nn1Cc1ccc(C(C)(C)C)cc1 | cell-free assay | – | competition with immobilised ligand | 1 µM | remaining binding | 100% |
| Cc1ccc(Nc2nccc(N(C)c3ccc4c(C)n(C)nc4c3)n2)cc1S(N)(=O)=O | enzyme activity | inhibitor | – | 0.3 µM | inhibition | 2% |
| Cn1c2c(c3ccc(Cl)c(Cl)c31)C(C#N)C(C)(C)NC2=O (stereo not shown) | thermal stability | – | DSF | 10 µM | ΔTm | -0.9 °C |
| CC(C)(C)c1nc2c(s1)c1nc(N)ncc1c1ccc(NS(=O)(=O)c3c(F)cccc3F)c(F)c12 | enzyme activity | inhibitor | radiometric | 1 µM | remaining activity | 103% |
| O=C1Nc2ccc(Cl)cc2C1=Cc1cc(Cl)c(O)c(Cl)c1 | cell-free assay | – | – | 0.5 µM | remaining signal | 86% |
| Nc1ncnc2occ(-c3ccc(NC(=O)Nc4cc(C(F)(F)F)ccc4F)cc3)c12 | cell-free assay | inhibitor | – | 20 µM | remaining signal | 2.1% |
| CNCc1ccc(-c2cc(-c3nc(-c4ccc(S(=O)(=O)C(C)C)cc4)cnc3N)on2)cc1 | enzyme activity | inhibitor | – | 0.4 µM | inhibition | 0% |
| Nc1nc(Nc2ccccc2)sc1C(=O)c1c(F)cccc1F | enzyme activity | inhibitor | – | 10 µM | remaining activity | 92% |
| Cn1c2c(c3ccc(Cl)c(Cl)c31)C(C#N)C1(CCOCC1)NC2=O (stereo not shown) | thermal stability | – | DSF | 10 µM | ΔTm | -0.2 °C |
| CCN(CC)CCNC(=O)c1c(C)[nH]c(/C=C2\C(=O)Nc3ccc(F)cc32)c1C | enzyme activity | inhibitor | – | 0.3 µM | inhibition | 9% |
| Cc1sc(C(=O)NC2COC2)cc1-n1cc(NC(=O)Nc2c(F)cccc2Cl)cn1 | enzyme activity | inhibitor | – | 10 µM | remaining activity | 88% |
| Cn1c(=O)n(-c2ccc(C(C)(C)C#N)cc2)c2c3cc(-c4cnc5ccccc5c4)ccc3ncc21 | enzyme activity | inhibitor | – | 10 µM | remaining activity | 145% |
| Cn1c2c(Cl)c(Cl)ccc2c2cn[nH]c(=O)c21 | thermal stability | – | DSF | 10 µM | ΔTm | -0.6 °C |
| CNC(=O)c1ccc(Nc2ncc(C(F)(F)F)c(NCc3nccnc3N(C)S(C)(=O)=O)n2)cc1 | cell-free assay | – | competition with immobilised ligand | 0.1 µM | remaining binding | 75% |
